LEDGF integ inh: blocks HIV-1 LEDGF/p75-dependent DNA integration | TR-FRET IN-LEDGF/p75 DNA integration, Eu/Cy5 | inhibition, % at 3.7 µM | 370,000 compounds, 0.64% hits | AID 743269;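 active = inhibition above the screen-wide mean plus 3 SD, cut at about 13% in these data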;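 also: signal is the Cy5 over europium emission ratio at 671 and 618 nm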
MBD2 DNA inh: blocks human MBD2 binding to methylated DNA | TR-FRET, MBD2 binding to methylated oligonucleotide | inhibition, % at 4.4 µM | 370,000 compounds, 0.31% hits | AID 686964; in the data active = inhibition above about 13%
Target sequence (Q9UBB5 whole entry, looked up): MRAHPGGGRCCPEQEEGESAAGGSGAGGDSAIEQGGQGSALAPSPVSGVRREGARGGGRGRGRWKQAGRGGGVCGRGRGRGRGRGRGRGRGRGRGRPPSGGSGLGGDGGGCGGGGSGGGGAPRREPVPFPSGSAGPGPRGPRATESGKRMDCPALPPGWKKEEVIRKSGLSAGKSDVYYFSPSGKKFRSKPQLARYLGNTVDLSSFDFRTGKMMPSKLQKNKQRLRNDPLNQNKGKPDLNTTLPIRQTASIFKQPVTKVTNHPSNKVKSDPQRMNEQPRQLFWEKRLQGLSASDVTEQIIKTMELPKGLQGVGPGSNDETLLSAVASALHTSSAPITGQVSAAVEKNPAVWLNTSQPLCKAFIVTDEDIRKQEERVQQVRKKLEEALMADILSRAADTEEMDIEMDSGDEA
TDP2 inh: TDP2 (human) inhibition, absorbance primary screen; recombinant TDP2, T5PNP hydrolysis, p-nitrophenol absorbance 415 nm; O95551; inhibition, % at 12.8 µM; AID 720702; 370,000 compounds, 0.34% hits;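 active = inhibition above the mean of all tested compounds plus 3 SD, set per campaign, cut at about 25% in these data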
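Test system: human TDP2 enzyme; Input: 120 nM TDP2 per well; Buffer or medium: Mg2+-containing Tris-HCl buffer, pH 7.5; Reagent: 5 mM T5PNP; Dosing: 12.8 µM single point, 1% DMSO; Incubation: reaction 2 h, 37 °C; Detection: p-Nitrophenol epi absorbance; Read-out: % inhibition relative to enzyme-containing and enzyme-free wells; Replicates: single well per compound.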
UHRF1 MBD2 ctr: blocks human UHRF1 binding to methylated DNA | Q96T88 | AID 687016 | UHRF1 binding to methylated oligo, TR-FRET | inhibition, % at 4.4 µM | 370,000 compounds, 0.75% hits; in the data active = inhibition above about 21%;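 also: UHRF1 SRA domain binding a hemimethylated CpG hairpin DNA probe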
Hits are given with their value; . = inactive. Hits are enriched below; roughly 1.6% of the tested compounds scored in any of these assays.

SMILES	LEDGF integ inh	MBD2 DNA inh	TDP2 inh	UHRF1 MBD2 ctr
CCOc1ccc(-n2c(SCC(=O)Nc3ccccc3-c3ccccc3)nnc2-c2ccncc2)cc1	.	.	.	.
COc1ccc(/C=N/NC(=O)c2ccc(N(C)S(=O)(=O)c3ccccc3)cc2)c(OC)c1	.	.	.	32
N#CC(C#N)=Cc1cccn1-c1ccc(C(=O)O)cc1	.	.	.	42.5
COc1ncccc1C(=O)Nc1c(-c2ccccc2)[nH][nH]c1=O	.	.	.	.
CSc1ccc(C=Nn2c(-c3cc(C)[nH]n3)n[nH]c2=S)cc1	.	.	.	.
C/C(=N\Nc1ccc(C(F)(F)F)cn1)c1ccncc1	.	.	.	22.1
COc1ccc(S[C@]2(C(=O)N3CCN(C(C)=O)CC3)CC(=O)N(C(=O)Nc3ccc(C)c(Cl)c3)[C@@H]2c2ccc(OC)cc2)cc1	.	.	.	.
CCOc1ccc(NC(=O)CN2C(=O)COc3ccccc32)cc1	.	.	.	.
CCc1nnc(-n2nc(C)cc2-c2ccccc2)n1N	.	.	.	.
CCOC(=O)CC[C@@]1(C(=O)OCC)C[C@@H](CC(=O)N2CCCC2)C(=O)N2CCCC=C21	.	.	.	.
Cc1ccc(Cc2c(-c3ccc(Cl)cc3)nc3cc(C)ccn23)cc1	.	.	.	22
CO[C@@]1(NC(=O)CSCC#N)C(=O)N2C(C(=O)O)=C(CSc3nnnn3C)CS[C@@H]21	.	.	.	44
Cc1nc2ccc(S(=O)(=O)NCC(=O)N(C)Cc3ccccc3Cl)cc2s1	.	.	.	.
CN(CCCNC(=O)Cn1cc2c(n1)CCCC2)C1CCCCC1	.	.	.	.
Cc1cc(C)n2nc(CC(=O)NCc3ccc(F)cc3)nc2n1	.	.	.	99.1
CCOc1ccccc1/C=C/c1onc(C)c1S(=O)(=O)N1CCC(C(=O)N(CC)CC)CC1	.	13	.	.
O=Cc1ccc(N2Cc3ccccc3C2)cc1	18	.	.	.
C/C(=C\c1ccccc1)CN1CCN(c2ccccc2)CC1	.	.	.	.
COc1ccc(NC(=O)N(C)[C@H]2C[C@H]3c4[nH]c5c(-c6ccccc6)cccc5c4CCN3C(=O)[C@H]2[C@H](C)O)cc1	.	.	.	.
Cc1ccc(C)c(NC(=O)c2ccc(CS(=O)(=O)Cc3ccccc3C)o2)c1	.	.	.	.
Cc1ccccc1CC(=O)NCC1CCCCC1	.	.	.	39.9
CC1=CC(C)(C)N2C(=O)C3(C(C#N)=C(N)OC4=C3C(=O)CC(C)(C)C4)c3c(C)c(C)cc1c32 (configuration not stated)	.	.	.	.
CCNC(=O)/C=C1\NC(C)(C)Cc2c1ccc1ccccc21	.	.	.	22
O=C(NC1CCCCN(Cc2ccc(OC(F)(F)F)cc2)C1=O)c1ccc2ccccc2c1 (configuration not stated)	.	.	.	.
O=C(O)c1cccc(-n2cccc2/C=N/O)c1	.	.	.	.
SMILES	LEDGF integ inh	MBD2 DNA inh	TDP2 inh	UHRF1 MBD2 ctr
Cc1ccc(Nc2nc(N)c3ccccc3n2)cc1Cl	.	.	.	37.9
Cc1cc(C)n2nc(SCCC(=O)NCc3ccccc3)nc2n1	.	.	.	36.3
CC(C)OCCCn1c(=NC(=O)c2cccs2)c(C#N)cc2c(=O)n3ccccc3nc21	.	.	.	30
CCN(CC)C(=O)[C@H]1C[C@H](CC(=O)NCCc2ccccn2)C(=O)N2CCc3c([nH]c4cc(CCC(=O)N(C)C)ccc34)[C@]12C	.	.	.	21
Cc1ccc(NC(=O)c2cc3ccccc3oc2=N)cc1	.	.	.	.
Cc1nn(CC(=O)O)c(C)c1[N+](=O)[O-]	.	.	.	.
COc1ccc(C(=O)Nc2ccc3c(c2)nc(CN2CCCC2)n3C)cc1	.	.	.	34.4
Cc1cc(C)c2c(CN3CCCC3)cc(=O)oc2c1	.	.	.	.
NS(=O)(=O)c1cccnc1Nc1c(Cl)cccc1Cl	.	.	.	20.9
N#CCN1C(=O)NC2(CCCc3sccc32)C1=O (configuration not stated)	.	.	.	94.2
COc1ccc(CNC(=O)CC[C@H]2O[C@@H](n3cc(C)c(=O)[nH]c3=O)C[C@@H]2O)cc1	.	.	.	.
CCC(C)NS(=O)(=O)c1ccc2[nH]c(=O)oc2c1 (configuration not stated)	.	.	.	.
CCCC(=O)N(c1ccc(C(=O)O)cc1)c1nc(-c2ccccc2)c(C)s1	.	.	.	41
O=C(COc1ccc(OCc2ccccc2)cc1)NN=C1CCCC1	.	.	.	33.6
CCCc1ccc(C(=O)NNc2ccc(F)cc2)cc1	.	.	.	.
CC(C)(CN1CCN(Cc2ccccc2)CC1)NS(=O)(=O)c1ccccc1	.	.	.	22
O=C(O)c1[nH]c2ccccc2c1C(c1cc(Cl)cc([N+](=O)[O-])c1O)c1c(C(=O)O)[nH]c2ccccc12	14.4	.	.	.
Cc1ccc(SCC(=O)N2CCN(c3ccccn3)CC2)cc1	.	.	.	.
Cc1ccc(-c2nc(N3CCN(C)CC3)c3ccccc3n2)cc1	.	.	.	.
CC(=O)N1CCOc2ccc(S(=O)(=O)NCCc3ccccc3)cc21	.	.	.	.
O=C(Cn1c(=O)oc2cc(S(=O)(=O)N3CCCCC3)ccc21)N1CCCCC1	.	.	.	52
CC(C)CC(=O)Nc1cccc(C(C)O)c1 (configuration not stated)	.	.	.	21.2
Cc1cc(=O)[nH]c(SCC(=O)Nc2cccc(C)c2C)n1	.	.	.	.
CC(C)C(C#CC1CC1)N(Cc1ccc2c(c1)OCO2)C(N)=NC(=O)/C=C/c1ccccc1 (configuration not stated)	.	.	.	.
CC(C)C1N=C(NC(=O)OCc2ccccc2)NC1=O (configuration not stated) (tested in a mixture with another compound)	.	.	.	.
O=C(CSc1nc2ccccc2[nH]1)N1CCCCC1	.	.	.	.
CCCCN(C)CCCNC(=O)Cn1cc2c(n1)-c1c(oc(C(=O)N3CCCC3)c1C)CC2	.	.	.	53
Fc1cccc(Cc2c(-c3ccccc3)nc3c4ccccc4ccn23)c1	.	.	.	21
O=C(Nc1ccc(NC(=O)c2ccco2)c(Cl)c1)c1ccccc1	.	.	.	42
O=C(CCc1ccccc1)N1CCCC(Nc2ccc(F)cc2)C1 (configuration not stated)	.	.	.	23

Compound activity: PubChem, The Scripps Research Institute Molecular Screening Center
